# Experiments:
# MRC5 = assay: Cytotoxicity against normal lung fibroblast MRC5 cell line; assay type: functional, cell-based; settings: Homo sapiens
# How it was run: (§1)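 Sulforhodamine B growth assay. Plating densities were 6000 (SKBr3), 8000 (MDA-MB-468) or 10,000 (MRC-5) cells/well, attached overnight. Drug, added in triplicate, was 1:1 serially diluted with DMSO or PBS vehicle. Exposure lasted 72 h, then cells were fixed with TCA and stained with 0.4% SRB.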
# MDA-MB-468 [1] = assay: Growth inhibition in human breast cancer MDA-MB-468 cell line using SRB; assay type: functional, cell-based; how it was run: as §1
# MDA-MB-468 [2] = assay: Antimitotic activity in human breast cancer MDA-MB-468 cell line; assay type: functional, cell-based
# How it was run: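 MDA-MB-468 cells seeded at 8000/well, attached overnight, then exposed to drug or DMSO vehicle for 24 h at 37 °C, 5% CO2. Cells fixed in cold methanol, blocked, then probed with Tg-3 antibody against mitotically phosphorylated nucleolin, followed by HRP anti-mouse IgM and ECL luminescence. IC50 taken as the concentration that doubles luminescence over vehicle.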
# [3] = Solubility in water; assay type: physicochemical
# [4] = biological target: T1, Heat shock protein HSP 90-beta (Homo sapiens, UniProt P08238); assay: Inhibitory activity against Hsp90 in human breast cancer SKBr3 cell line; assay type: cell-based
# [5] = biological target: T1, Heat shock protein HSP 90-beta; assay: Inhibition of Her2 degradation in human breast cancer SKBr3 cell line; assay type: functional, cell-based
# How it was run: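 Fixed in cold methanol, blocked, then probed overnight at 4 °C with anti-Her2, then HRP anti-rabbit and ECL luminescence. Normal rabbit IgG background was subtracted.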
# [6] = biological target: T1, Heat shock protein HSP 90-beta; assay: Inhibitory activity against Hsp90 in human breast cancer MDA-MB-468 cell line; assay type: cell-based
# SK-BR-3 = assay: Growth inhibition in human breast cancer SKBr3 cell line using SRB; assay type: functional, cell-based
# [7] = biological target: Heat shock protein HSP 90 (Mus musculus); assay: Binding affinity to Hsp90 in mouse lung tissue
# [8] = biological target: Heat shock protein HSP 90 (Mus musculus); assay: Binding affinity to Hsp90 in mouse heart tissue
# T1 sequence (P08238 whole entry): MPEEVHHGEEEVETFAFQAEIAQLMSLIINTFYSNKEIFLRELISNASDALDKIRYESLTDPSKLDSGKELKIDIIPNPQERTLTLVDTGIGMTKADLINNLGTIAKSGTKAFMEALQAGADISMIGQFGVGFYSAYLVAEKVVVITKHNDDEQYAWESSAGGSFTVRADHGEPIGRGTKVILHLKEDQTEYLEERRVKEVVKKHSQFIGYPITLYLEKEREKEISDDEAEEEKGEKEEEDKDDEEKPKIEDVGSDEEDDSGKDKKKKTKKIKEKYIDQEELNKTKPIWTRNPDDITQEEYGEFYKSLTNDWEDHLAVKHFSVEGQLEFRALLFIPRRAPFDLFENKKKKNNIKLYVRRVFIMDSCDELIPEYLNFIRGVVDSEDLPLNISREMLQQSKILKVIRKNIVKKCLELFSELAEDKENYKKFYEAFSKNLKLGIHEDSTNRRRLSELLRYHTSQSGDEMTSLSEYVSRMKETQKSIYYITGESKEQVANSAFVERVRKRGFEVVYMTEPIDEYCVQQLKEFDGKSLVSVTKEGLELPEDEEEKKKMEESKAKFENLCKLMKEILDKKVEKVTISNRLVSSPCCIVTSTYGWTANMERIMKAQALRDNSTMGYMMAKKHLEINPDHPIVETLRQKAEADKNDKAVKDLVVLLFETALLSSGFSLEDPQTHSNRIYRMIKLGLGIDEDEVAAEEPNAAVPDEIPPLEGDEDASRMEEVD
SMILES,IC50 (MDA-MB-468 [1]),IC50 (MDA-MB-468 [2]),solubility [3],EC50 [4],IC50 [5],EC50 [6],IC50 (SK-BR-3),EC50 [7],EC50 [8],IC50 (MRC5)
C#CCCCn1c(Cc2cc(OC)c(OC)cc2Cl)nc2c(N)nc(F)nc21,27300 nM,> 50000 nM,–,4600 nM,30000 nM,4500 nM,20600 nM,–,–,–
C#CCCCn1c(Cc2cc3c(cc2Cl)OCO3)nc2c(N)nc(F)nc21,440 nM,450 nM,–,77.2 nM,300 nM,51.2 nM,250 nM,–,–,–
C#CCCCn1c(Cc2cc(OC)c(OC)cc2Br)nc2c(N)nc(F)nc21,> 50000 nM,> 50000 nM,–,> 15000 nM,> 50000 nM,> 15000 nM,55000 nM,–,–,–
C#CCCCn1c(Sc2cc3c(cc2Br)OCO3)nc2c(N)ncnc21,560 nM,530 nM,–,50.4 nM,365 nM,77.1 nM,–,–,–,–
C#CCCCn1c(Cc2cc(OC)c(OC)cc2I)nc2c(N)nc(F)nc21,> 50000 nM,> 50000 nM,–,> 15000 nM,> 50000 nM,> 15000 nM,> 50000 nM,–,–,–

# Molecules with a lower IC50 (MDA-MB-468 [1]), results first:
IC50 (MDA-MB-468 [1]),IC50 (MDA-MB-468 [2]),solubility [3],EC50 [4],IC50 [5],EC50 [6],IC50 (SK-BR-3),EC50 [7],EC50 [8],SMILES,IC50 (MRC5)
58 nM,70 nM,> 5000 µg/mL,–,–,–,–,–,–,CC(C)NCCCn1c(Sc2cc3c(cc2I)OCO3)nc2c(N)ncnc21 [PU-H71],1000 nM
270 nM,375 nM,> 5000 µg/mL,–,–,–,142 nM,–,–,CC(C)NCCCn1c(Sc2cc3c(cc2Br)OCO3)nc2c(N)ncnc21,–
350 nM,310 nM,–,56.5 nM,210 nM,30.5 nM,215 nM,–,–,C#CCCCn1c(Cc2cc3c(cc2Br)OCO3)nc2c(N)nc(F)nc21,–
150 nM,180 nM,–,22.3 nM,90 nM,23.7 nM,90 nM,–,–,C#CCCCn1c(Cc2cc3c(cc2I)OCO3)nc2c(N)nc(F)nc21,–
90 nM,100 nM,> 5000 µg/mL,50.4 nM,80 nM,39.1 nM,45 nM,2400 nM,6900 nM,CC(C)NCCCn1c(Cc2cc3c(cc2I)OCO3)nc2c(N)nc(F)nc21,> 5000 nM
170 nM,184 nM,–,10.8 nM,100 nM,10.9 nM,90 nM,–,–,C#CCCCn1c(Sc2cc3c(cc2I)OCO3)nc2c(N)ncnc21,–

# From ChEMBL document CHEMBL1148576, “Identification of potent water soluble purine-scaffold inhibitors of the heat shock protein 90” (J Med Chem, 2006)
